Test system: Hepatitis C virus
Experiment: Antiviral activity against HCV genotype 1b Con1 infected in replicon cells after 3 days by real-time PCR analysis
Format: functional, organism-based, Hepacivirus hominis
Conditions: isolate Con1, 72 h
How it was run: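 Con1 genotype 1b replicon cells plated at 5000/well one day before dosing; inhibitor added from DMSO in 10 serial twofold dilutions, triplicate, final 0.5% DMSO, 10% FBS. Harvest 3 days post-dose; replicon RNA measured by real-time RT-PCR (Taqman) normalised to GAPDH RNA; EC50 derived.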

| EC50 [µM] | SMILES |
| --- | --- |
| > 100 | CC#C[C@@]1(O)[C@H](O)[C@@H](CO)O[C@H]1n1ccc(=O)[nH]c1=O |
| > 100 | C#C[C@@]1(O)[C@H](O)[C@@H](CO)O[C@H]1n1ccc(=O)[nH]c1=O |
| > 100 | CC#C[C@@]1(F)[C@H](O)[C@@H](CO)O[C@H]1n1ccc(=O)[nH]c1=O |

Biological target: RNA-directed RNA polymerase (Hepacivirus hominis, UniProt O39930)
Experiment: Inhibition of wild-type HCV genotype 1b BK NS5B Cdelta55 RNA dependent RNA polymerase using RNA as substrate after 1 hr in presence of NTPs by [33P]-CTP based topcount assay
Design: species or system Hepatitis C virus (isolate BK)
Conditions: not given

Sequence of RNA-directed RNA polymerase (O39930 whole entry): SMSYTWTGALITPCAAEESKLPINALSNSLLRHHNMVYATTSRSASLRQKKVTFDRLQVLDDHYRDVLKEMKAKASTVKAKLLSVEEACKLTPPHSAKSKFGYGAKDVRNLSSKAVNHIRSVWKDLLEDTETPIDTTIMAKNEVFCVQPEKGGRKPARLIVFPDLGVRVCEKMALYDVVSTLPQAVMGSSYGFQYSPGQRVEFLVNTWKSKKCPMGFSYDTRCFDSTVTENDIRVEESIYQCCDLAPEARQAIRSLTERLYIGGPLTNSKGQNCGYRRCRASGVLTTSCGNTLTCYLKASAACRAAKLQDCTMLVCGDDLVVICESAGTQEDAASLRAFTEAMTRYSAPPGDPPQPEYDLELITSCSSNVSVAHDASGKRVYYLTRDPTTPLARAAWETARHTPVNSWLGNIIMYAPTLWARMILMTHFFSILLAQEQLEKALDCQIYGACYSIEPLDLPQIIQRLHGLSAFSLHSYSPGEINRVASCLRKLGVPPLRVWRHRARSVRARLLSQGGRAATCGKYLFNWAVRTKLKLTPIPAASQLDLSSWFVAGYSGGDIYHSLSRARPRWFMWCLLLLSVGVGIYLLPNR

| IC50 [µM] | SMILES |
| --- | --- |
| 0.09 | C#C[C@@]1(O)[C@H](O)[C@@H](COP(=O)(O)OP(=O)(O)OP(=O)(O)O)O[C@H]1n1ccc(=O)[nH]c1=O |
| 9.9 | CC#C[C@@]1(F)[C@H](O)[C@@H](COP(=O)(O)OP(=O)(O)OP(=O)(O)O)O[C@H]1n1ccc(=O)[nH]c1=O |
| 3.6 | C#C[C@@]1(F)[C@H](O)[C@@H](COP(=O)(O)OP(=O)(O)OP(=O)(O)O)O[C@H]1n1ccc(=O)[nH]c1=O |
| 54 | C#C[C@]1(O)[C@H](O)[C@@H](COP(=O)(O)OP(=O)(O)OP(=O)(O)O)O[C@H]1n1ccc(=O)[nH]c1=O |
| 1.1 | CCCCCCN(C)C.CCCCCCN(C)C.CCCCCCN(C)C.CCCCCCN(C)C.C[C@@]1(F)[C@H](O)[C@@H](COP(=O)(O)OP(=O)(O)OP(=O)(O)O)O[C@H]1n1ccc(=O)[nH]c1=O |
| 0.16 | CC#C[C@@]1(O)[C@H](O)[C@@H](COP(=O)(O)OP(=O)(O)OP(=O)(O)O)O[C@H]1n1ccc(=O)[nH]c1=O |

From ChEMBL document CHEMBL4177623, “Concise syntheses and HCV NS5B polymerase inhibition of (2'R)-3 and (2'S)-2'-ethynyluridine-10 and related nucleosides” (Bioorg Med Chem Lett, 2017)
